Results from ChEMBL document CHEMBL5042548, “Multiparameter Optimization of Oxidative Phosphorylation Inhibitors for the Treatment of Pancreatic Cancer” (J Med Chem, 2022).
The source made the active and inactive calls. No cut-off for these calls is given here.

Assays:
[1] = AUC (0 to infinity) in CD-1 mouse at 2 mg/kg, iv; assay type: ADME, organism-based; design: route intravenous, time infinity, dose 2 mg/kg; details: in vivo
Summary of the method: (§1)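 Plasma PK in CD-1 mice after single i.v. (2 mg/kg) or p.o. (10 mg/kg) dosing. Parameters come from non-compartmental analysis. Bioavailability = (AUC_po×Dose_iv)/(AUC_iv×Dose_po)×100%. Terminal t1/2 is taken from ≥3 points in the terminal phase.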

[2] = Oral bioavailability in CD-1 mouse at 10 mg/kg; assay type: ADME, organism-based; details: in vivo; summary of the method: as §1
[3] = Inhibition of oxidative phosphorylation in human MIA PaCa-2 cells assessed as reduction in ATP production incubated for 24 hrs in glucose-containing medium by celltiter-glo luminescence cell viability assay; assay type: functional, cell-based; details: MIA PaCa-2, 24 h
Summary of the method: (§2)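 MIA PaCa-2 cells are seeded at 10000 cells/well in glucose RPMI + 10% FBS or in glucose-free RPMI + 10 mM galactose + 10% FBS. Total ATP is measured by CellTiter-Glo luminescence 24 h after compound. IC50 is by nonlinear regression; ≥3 independent experiments.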

MIA PaCa-2 [4] = experiment: Cytotoxicity against human MIA PaCa-2 cells assessed as inhibition of cell growth incubated for overnight in galactose-containing medium followed by compound addition and measured after 3 days by MTT assay; assay type: functional, cell-based; details: MIA PaCa-2, 72 h
Summary of the method: (§3)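 MIA PaCa-2 3-day MTT in glucose medium (RPMI 1640 + 10% FBS) or galactose medium (glucose-free RPMI + 10 mM galactose + 10% FBS). Galactose wells are seeded at 8000 cells/well. MTT read-out is at 570 nm after DMSO solubilization. IC50 is by nonlinear regression; ≥3 independent experiments.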

BXPC-3 = experiment: Cytotoxicity against human BXPC-3 cells assessed as inhibition of cell growth incubated for overnight in glucose-containing medium followed by compound addition and measured after 7 days by MTT assay; assay type: functional, cell-based; details: BXPC-3, 168 h
Summary of the method: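 7-day MTT in glucose medium (RPMI 1640 + 10% FBS). Seeding is 200 cells/well for MIA PaCa-2 and 300 cells/well for BxPC-3, overnight at 37 °C, 5% CO2, before compound. MTT 3 mg/mL is added for 4 h, then DMSO, and absorbance is read at 570 nm. IC50 is by nonlinear regression; ≥3 independent experiments.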

MIA PaCa-2 [5] = experiment: Cytotoxicity against human MIA PaCa-2 cells assessed as inhibition of cell growth incubated for overnight in glucose-containing medium followed by compound addition and measured after 3 days by MTT assay; assay type: functional, cell-based; details: MIA PaCa-2, 72 h; summary of the method: as §3
[6] = Volume of distribution at steady state in CD-1 mouse at 2 mg/kg, iv; assay type: ADME, organism-based; details: in vivo, read-out: Vdss; summary of the method: as §1
[7] = Inhibition of oxidative phosphorylation in human MIA PaCa-2 cells assessed as reduction in ATP production incubated for 24 hrs in galactose-containing medium by celltiter-glo luminescence cell viability assay; assay type: functional, cell-based; details: MIA PaCa-2, 24 h; summary of the method: as §2
[8] = Initial plasma concentration in CD-1 mouse at 2 mg/kg, iv; assay type: ADME, organism-based; summary of the method: as §1
Panc02 = experiment: Antitumor activity against Panc02 cells allografted in C57BL/6 mouse syngeneic model assessed as tumor growth inhibition at 10 mg/kg, po administered once daily for 28 days and measured twice per week; assay type: functional, organism-based; details: time 28.0 day
Summary of the method: (§4)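 Female C57BL/6 mice, 6-10 weeks old, get 5×10^6 Pan02 cells s.c. in the right flank and are randomized at ~100 mm3 (n = 5/group). Dosing is daily for 28 days. Vehicle is 10% DMSO/50% PG/40% saline, except 15 mg/kg uses 10% DMSO/60% PG/30% saline. Caliper volume (length×width²)/2 and body weight are recorded twice weekly.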

[9] = Toxicity in C57BL/6 mouse allografted with mouse Panc02 cells assessed as body weight loss at 10 mg/kg, po administered once a day for 28 days and measured twice per week; assay type: organism-based; details: in vivo, 672 h, time 28 day; summary of the method: as §4
[10] = AUC (0 to infinity) in CD-1 mouse at 10 mg/kg, po; assay type: ADME, organism-based; design: route oral, time infinity, dose 10 mg/kg; details: in vivo; summary of the method: as §1
[11] = Inhibition of oxidative phosphorylation complex I in human MIA PaCa-2 cells assessed as reduction in NAD+/NADH ratio incubated for 48 hrs in glucose-containing medium by NAD/NADH-Glo assay; assay type: cell-based; details: MIA PaCa-2, 48 h
Summary of the method: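 MIA PaCa-2 cells at 5×10^3/well are treated next day for 48 h in RPMI 1640 + 10% FBS. After a PBS wash, cells are lysed with bicarbonate buffer/1% DTAB. Lysate is split: NAD+ with 0.4 N HCl at 60 °C for 15 min, NADH heated directly, then neutralized. NAD/NADH-Glo luminescence is read after 30 min. IC50 is by nonlinear regression.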

[12] = Toxicity in C57BL/6 mouse allografted with mouse Panc02 cells assessed as drug tolerability at 10 mg/kg, po administered once a day for 28 days; assay type: organism-based; details: in vivo, 672 h, time 28 day
[13] = Terminal elimination half life in CD-1 mouse at 10 mg/kg, po; assay type: ADME, organism-based; details: in vivo, read-out: LambdaZ (converted); summary of the method: as §1
[14] = Metabolic stability in mouse liver microsomes assessed as half life at 10 uM measured up to 60 mins in presence of NADPH by LC-MS/MS analysis; assay type: ADME, Microsome; details: liver microsomes
[15] = Clearance in CD-1 mouse at 2 mg/kg, iv; assay type: ADME, organism-based; details: in vivo; summary of the method: as §1
[16] = AUC(0 to t) in CD-1 mouse at 10 mg/kg, po; assay type: ADME, organism-based; design: dose 10 mg/kg; details: in vivo; summary of the method: as §1
[17] = Clearance in CD-1 mouse at 10 mg/kg, po; assay type: ADME, organism-based; details: in vivo; summary of the method: as §1
[18] = AUC(0 to t) in CD-1 mouse at 2 mg/kg, iv; assay type: ADME, organism-based; design: dose 2 mg/kg; details: in vivo; summary of the method: as §1
[19] = Terminal elimination half life in CD-1 mouse at 2 mg/kg, iv; assay type: ADME, organism-based; details: in vivo, read-out: LambdaZ (converted); summary of the method: as §1
[20] = Metabolic stability in human liver microsomes assessed as half life at 10 uM measured up to 60 mins in presence of NADPH by LC-MS/MS analysis; assay type: ADME, Microsome; details: liver microsomes

AUC(0-inf) [1]: 0.657 µM·h | F [2]: 11.3% | Vd [6]: 5.2 L/kg | C0 [8]: 354 ng/mL | AUC(0-inf) [10]: 0.417 µM·h | half-life [13]: 3.06 h | half-life at 10 µM [14]: > 1 h | clearance [15]: 106 mL/min/kg | AUC(0-t) [16]: 0.368 µM·h | CL/F [17]: 835 mL/min/kg | AUC(0-t) [18]: 0.65 µM·h | half-life [19]: 1.42 h | half-life at 10 µM [20]: > 1 h
Structure (SMILES): CC(C)S(=O)(=O)c1ccc(S(=O)(=O)N2CCC[C@@H](C(=O)N3CCC(F)(F)CC3)C2)cc1
IC50 [3]: > 3000 nM | IC50 (MIA PaCa-2 [4]): 9.1 nM | IC50 (BXPC-3): 50 nM | IC50 (MIA PaCa-2 [5]): > 3000 nM | IC50 [7]: 11 nM | Activity (Panc02): Active | Activity [9]: Non-Toxic | IC50 [11]: 3.6 nM | Activity [12]: Non-Toxic
